# Measured values from ChEMBL document CHEMBL1122815, “Synthesis and hypoglycemic activity of N-alkylated hydrazonopropionic acids” (J Med Chem, 1985).
# System: Cavia porcellus
# Assay: Hypoglycemic activity was given as differences between the mean changes in blood glucose concentration in control group and the treated group after a dose of 50 mg/kg, ip
# Assay type: functional
# Details: route intraperitoneal
# Method in brief: (§1)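 Guinea pigs fasted from about 20 h before and throughout the study, with free access to water; six animals per dose group. Compound was given ip as a neutral solution, and a parallel control group received physiological NaCl ip. Ear-vein blood (10 μL) was taken before dosing and then hourly to 6 h. Glucose was measured by hexokinase on the hemolysate. The effect was calculated as the % difference of the lowest glucose relative to the initial value. U-test, p ≤ 0.05.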
row,Structure (SMILES),Decrease in blood glucose [%]
1,C/C(=N\NC/C=C/c1cccc(Cl)c1)C(=O)O,6
2,C/C(=N\NCC(C)Cc1ccccc1)C(=O)O (centres undefined),22
3,C/C(=N\NCCCc1ccccc1)C(=O)[O-].[Na+],23
4,C/C(=N\NCCc1ccccc1)C(N)=O,15
5,C/C(=N\NCCc1ccccc1C)C(=O)O,14
6,C/C(=N\NCCc1cccc(C(F)(F)F)c1)C(=O)O,13
7,C/C(=N\NC(C)Cc1ccccc1)C(=O)[O-].[Na+] (centres undefined),14
8,C/C(=N\NCC(C)c1ccccc1)C(=O)[O-].[Na+] (centres undefined),15

# System: Cavia porcellus
# Assay: Hypoglycemic activity was given as differences between the mean changes in blood glucose concentration in control group and the treated group after a dose of 25 mg/kg, ip
# Assay type: functional
# Details: route intraperitoneal
# Method in brief: as §1
row,Structure (SMILES),Decrease in blood glucose [%]
1,C/C(=N\NCCc1ccccc1)C(=O)O,40
2,C/C(=N\NC/C=C/c1ccc(Cl)cc1)C(=O)O,9
3,C/C(=N\NCCCC1CCCC1)C(=O)O,68
4,C/C(=N\NC/C=C/c1cccc(Cl)c1)C(=O)O,14
5,C/C(=N\NCCc1ccc(F)cc1)C(=O)O,21
6,CCC/C=C/CN/N=C(\C)C(=O)O,43
7,C/C(=N\NC/C=C/c1ccccc1)C(=O)[O-].[Na+],15
8,C/C(=N\NCCOc1ccccc1)C(=O)O,22
9,CC/C=C/CCN/N=C(\C)C(=O)O,82
10,C/C(=N\NCCCCc1ccccc1)C(=O)[O-].[Na+],34
11,CCCCCCCCN/N=C(\C)C(=O)O,69
12,C/C(=N\NC/C=C/c1cccc(C)c1)C(=O)O,22
13,C/C(=N\NCc1ccccc1)C(=O)O,7
14,CCCN/N=C(\C)C(=O)O,24
15,CCCCCCCN/N=C(\C)C(=O)O,70
16,COc1ccc(CCN/N=C(\C)C(=O)O)cc1,7
17,C/C(=N\NCCc1ccc(Cl)cc1)C(=O)O,11

row,Structure (SMILES),Decrease in blood glucose [%]
1,C/C(=N\NCCc1ccc(C)cc1)C(=O)O,8
2,CCC(C)CCCN/N=C(\C)C(=O)O (centres undefined),41
3,C/C(=N\NCC/C=C/c1ccccc1)C(=O)O,15
4,CCCCN/N=C(\C)C(=O)O,41
5,CCCOCCCCN/N=C(\C)C(=O)O,22
6,C/C(=C\CN/N=C(\C)C(=O)O)c1ccccc1,20
7,C=CCCCCN/N=C(\C)C(=O)[O-].[Na+],60
8,COCCCCCCN/N=C(\C)C(=O)O,22
9,CCCCCCN/N=C(\C)C(=O)O,72
10,CCCCCN/N=C(\C)C(=O)[O-].[Na+],45
11,C/C(=N\NCCCC1CCCCC1)C(=O)[O-].[Na+],13
12,CCOC(=O)/C(C)=N/NCCc1ccccc1,14
13,CCCCCC(C)N/N=C(\C)C(=O)O (centres undefined),45
14,C/C(=N\NCCC1CCCCC1)C(=O)O,48
15,C/C(=N\NCCc1cccc(C)c1)C(=O)[O-].[Na+],24
16,N=C(N)NC(=N)NCCc1ccccc1 [PHENFORMIN],70

# System: Cavia porcellus
# Assay: Hypoglycemic activity at a dose of 20 mg/kg administered intraperitoneally
# Assay type: functional
# Details: dose 50 mg/kg; route intraperitoneal; in the assay text read “50 mg/kg” for “20 mg/kg”
# Method in brief: as §1
row,Structure (SMILES),Decrease in blood glucose [%]
1,CCCCCCCCCN/N=C(\C)C(=O)O,25

# System: not listed separately
# Assay: Lethal dose on oral administration to rats was determined
# Assay type: toxicity, organism-based
# Details: rat, in vivo
row,Structure (SMILES),LD50 [mg/kg]
1,C/C(=N\NCCC1CCCCC1)C(=O)O,520
2,C/C(=C/c1ccccc1)CN/N=C(\C)C(=O)O,680
